Series [1] in a line: Ratio of Cmax in beagle dog at 30 mg/kg, po qd administered for 1 month to IC50 for in vitro inhibition of dog DGAT2. The class given is organism-based, Canis lupus familiaris. The settings on record: in vivo. A digest of the protocol: (§1)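 One-month toxicity study in Beagle dogs with N = 2/sex/dose. Plasma exposure at each dose level was referenced to the dog DGAT2 enzymatic IC50, reported as the geometric mean of at least three replicates.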

In series [2] the test system is Canis familiaris. Nature of the series: Unbound Cmax in telemetered beagle dog at 50 mg/kg administered via oral gavage measured over 24 hrs. The class given is ADME, organism-based, Canis lupus familiaris. The settings on record: in vivo. A digest of the protocol: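 Telemetered Beagle dogs given oral doses, with blood pressure and heart rate monitored after dosing alongside plasma exposure.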

Series [3] relates to Canis familiaris. Description: Unbound Cmax in beagle dog at 3 mg/kg, po qd administered for 1 month. In kind it is ADME, organism-based, Canis lupus familiaris. The note with it: in vivo. The essentials:
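One-month dog toxicity study with once-daily oral dosing. Toxicity groups were 2/sex/dose, and unbound peak exposure was taken from toxicokinetic sampling.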

The nature of series [4]: Half life in beagle dog at 1 mg/kg, iv. The class given is ADME, organism-based, Canis lupus familiaris. The settings on record: in vivo.
Series [5] concerns Canis familiaris. Nature of the series: Toxicity in telemetered beagle dog assessed as increase in heart rate at 50 mg/kg administered via oral gavage measured up to 9 hrs of post dosing. The class given is organism-based, Canis lupus familiaris. The settings on record: in vivo.
For series [6], the system named is Rattus norvegicus. Description: In vivo DGAT2 inhibition in po dosed sucrose-fed rat assessed as decrease in plasma triglyceride levels after 2 hrs. In kind it is functional, organism-based. The essentials: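 Rats fed a high-sucrose diet, single oral dose of test article or vehicle; plasma TG measured in tail-vein blood 2 h post dose; n = 7–8 per group; results as percent change from vehicle group, one-way ANOVA with Dunnett's test.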

The nature of series [7]: Ratio of Cmax in beagle dog at 3 mg/kg, po qd administered for 1 month to IC50 for in vitro inhibition of dog DGAT2. The class given is organism-based, Canis lupus familiaris. The note with it: in vivo. The essentials:
as §1

Series [8] can be described thus: Ratio of Cmax in telemetered beagle dog at 50 mg/kg administered via oral gavage measured over 24 hrs to IC50 for in vitro inhibition of dog DGAT2. In kind it is organism-based, Canis lupus familiaris. The note with it: in vivo. The essentials: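 Telemetered Beagle dogs given single oral doses (5, 25 and 50 mg kg–1), with systolic and diastolic blood pressure and heart rate monitored after dosing. Cmax is related to the dog DGAT2 enzymatic IC50, which is the geometric mean of at least three replicates.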

Series [9] is described as follows: Thermodynamic solubility of the compound at pH 6.5. The class given is physicochemical. The note with it: buffer, read-out: Therm_solubility.
Series [10] concerns the target T1, Diacylglycerol O-acyltransferase 2 (Homo sapiens, UniProt Q96PD7).
T1 sequence (Q96PD7 whole entry): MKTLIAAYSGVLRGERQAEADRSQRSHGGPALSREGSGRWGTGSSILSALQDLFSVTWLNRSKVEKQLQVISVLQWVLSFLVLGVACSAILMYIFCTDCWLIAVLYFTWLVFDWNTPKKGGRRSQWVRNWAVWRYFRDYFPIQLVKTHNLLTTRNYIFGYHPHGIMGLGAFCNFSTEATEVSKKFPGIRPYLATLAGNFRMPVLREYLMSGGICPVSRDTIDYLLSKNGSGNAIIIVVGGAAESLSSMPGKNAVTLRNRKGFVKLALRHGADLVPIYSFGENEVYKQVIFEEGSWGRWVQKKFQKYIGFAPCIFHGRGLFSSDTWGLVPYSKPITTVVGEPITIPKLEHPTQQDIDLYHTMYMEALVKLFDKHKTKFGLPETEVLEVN
Nature of the series: Inhibition of human DGAT2. A digest of the protocol:
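IC50 against human DGAT2 in an enzymatic assay, reported as the geometric mean of at least three replicates with SEM.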

For series [11], the system named is Canis familiaris. Description: Toxicity in telemetered beagle dog assessed as increase in heart rate at 25 mg/kg administered via oral gavage measured during 4 hrs of post dosing. The note with it: in vivo. The class given is organism-based, Canis lupus familiaris.
For series [12], the target named is T2, Diacylglycerol O-acyltransferase 1 (Homo sapiens, UniProt O75907).
T2 sequence (O75907 whole entry): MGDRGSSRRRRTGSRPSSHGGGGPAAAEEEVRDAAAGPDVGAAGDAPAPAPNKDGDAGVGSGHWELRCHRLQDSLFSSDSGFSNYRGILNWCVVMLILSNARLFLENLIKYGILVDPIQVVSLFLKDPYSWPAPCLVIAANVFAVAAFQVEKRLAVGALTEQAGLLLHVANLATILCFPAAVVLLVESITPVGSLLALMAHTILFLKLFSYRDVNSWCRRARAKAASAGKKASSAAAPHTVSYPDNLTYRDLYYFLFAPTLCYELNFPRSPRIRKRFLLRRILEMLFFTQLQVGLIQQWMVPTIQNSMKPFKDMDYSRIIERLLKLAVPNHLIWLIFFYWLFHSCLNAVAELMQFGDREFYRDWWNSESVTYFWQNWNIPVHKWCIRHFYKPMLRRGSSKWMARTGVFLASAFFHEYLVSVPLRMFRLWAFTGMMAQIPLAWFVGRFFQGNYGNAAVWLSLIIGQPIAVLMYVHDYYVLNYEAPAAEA
Nature of the series: Inhibition of DGAT1 (unknown origin).

Series [13] deals with Rattus norvegicus. Description: In vivo inhibition of DGAT2 in Wistar Han IGS rat assessed as coverage of in vitro IC50 for rat DGAT2 at 100 mg/kg, po qd administered for 14 days. Also noted: scale not given: the % may be the effect or the level left. The class given is functional. A digest of the protocol: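 Wistar Han rats, once-daily oral dosing for 14 days (exploratory, 5/sex/dose) or 1 month (10/sex/dose); toxicokinetics in 3–4/sex/dose with sexes combined; coverage is the average % above rat DGAT2 IC50 at steady state over the 24 h dosing interval.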

For series [14], the system named is Rattus norvegicus. Description: Toxicity in Wistar Han IGS rat assessed as gastric ulcer at 500 mg/kg, po qd administered for 14 days. The class given is organism-based. The settings on record: in vivo, 336 h. The essentials:
(§2)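 Wistar Han rats, daily oral dosing for 14 days (5/sex/dose) or 1 month (10/sex/dose); microscopic findings reported as incidence by sex, plus organ weights.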

Series [15] relates to Rattus norvegicus. Nature of the series: Toxicity in Wistar Han IGS rat assessed as foamy macrophage accumulation in lung at 500 mg/kg, po qd administered for 14 days. The note with it: in vivo, 336 h. In kind it is organism-based. A digest of the protocol: as §2
In series [16] the test system is Canis familiaris. Description: Toxicity in beagle dog assessed as renal tubular regeneration at 300 mg/kg, po qd administered for 14 days. In kind it is organism-based, Canis lupus familiaris. The note with it: in vivo, 336 h.
Series [17] concerns Canis familiaris. Description: In vivo inhibition of DGAT2 in beagle dog assessed as coverage of in vitro IC50 for dog DGAT2 at 50 mg/kg, po qd administered for 1 month. The class given is functional, Canis lupus familiaris. Also noted: scale not given: the % may be the effect or the level left. The essentials:
(§3)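 Beagle dogs, once-daily oral dosing for 14 days or 1 month; systemic exposure with sexes combined; coverage is the average % above dog DGAT2 IC50 at steady state over the 24 h dosing interval.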

For series [18], the system named is Canis familiaris. Description: Toxicity in telemetered beagle dog assessed as foamy salivation at 20 mg/kg, iv administered as single bolus dose over 2 mins. In kind it is organism-based, Canis lupus familiaris. The note with it: in vivo.
The test system of series [19] is Canis familiaris. Nature of the series: Unbound AUC in beagle dog at 50 mg/kg, po qd administered for 1 month. The class given is ADME, organism-based, Canis lupus familiaris. The note with it: in vivo. A digest of the protocol:
(§4)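 Beagle dogs were dosed orally once daily in a 14-day exploratory study or 1-month toxicity studies. Steady-state systemic exposure over the 24 h dosing interval is reported as the mean of male and female values combined.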

Series [20] has as its system Rattus norvegicus. Nature of the series: Toxicity in Wistar Han IGS rat at 100 mg/kg, po qd administered for 14 days. The note with it: in vivo, 336 h. The class given is organism-based. The essentials:
as §2

Series [21] has as its system Canis familiaris. Nature of the series: Toxicity in telemetered beagle dog assessed as change in ECG intervals at 5 mg/kg administered via oral gavage measured over 24 hrs. The class given is organism-based, Canis lupus familiaris. The settings on record: in vivo.
For series [22], the system named is Canis familiaris. Nature of the series: In vivo inhibition of DGAT2 in beagle dog assessed as coverage of in vitro IC50 for dog DGAT2 at 5 mg/kg, po qd administered for 1 month. Also noted: scale not given: the % may be the effect or the level left. The class given is functional, Canis lupus familiaris. A digest of the protocol:
as §3

The test system of series [23] is Rattus norvegicus. Nature of the series: Toxicity in Wistar Han IGS rat at 30 mg/kg, po qd administered for 1 month. The class given is organism-based. The settings on record: in vivo. A digest of the protocol:
as §2

Series [24] deals with Canis familiaris. Nature of the series: Unbound AUC in beagle dog at 2 mg/kg, po qd administered for 1 month. In kind it is ADME, organism-based, Canis lupus familiaris. The note with it: in vivo. The essentials: as §4

Values after ≈ are worked out from the molar mass of the structure shown.

Turning to `C[C@@H](c1nc2ccc(N3CCC[C@@H](C(=O)N4CCCC4)C3)nc2[nH]1)n1cc(Cl)cn1`, the Ratio came to 92 in [1], 11 in series [7] and 110 in series [8]. The fCmax worked out at 4.7 µM in the series with Canis familiaris [2] and 454 nM in the series on Canis familiaris [3]. In addition, the half-life in series [4] was 3.2 h. The values for the Activity in the series on Canis familiaris [5] and with Canis familiaris [11] were 15 bpm and 10 bpm, respectively. In addition, in the series with Rattus norvegicus [6], the inhibition entry was “Dose-dependent effect”. Also, in series [9], the solubility thermodynamic was 285 µg/mL (≈ 666 µM). The values for the IC50 in series [10] and in series [12] were 20 nM and > 50000 nM, respectively.
Regarding `CS(=O)(=O)O.O=C([C@@H]1CCCN(c2ccc3nc(C4(n5cc(Cl)cn5)CC4)[nH]c3n2)C1)N1CCCC1`, the Activity in the series with Rattus norvegicus [13] is listed as 98%; with Rattus norvegicus [14], “Toxic”; in the series on Rattus norvegicus [15], “Toxic”; in the series with Canis familiaris [16], “Toxic”; in the series on Canis familiaris [17], >99%; with Canis familiaris [18], “Non-Toxic”. Besides, the Activity result is reported as “Non-Toxic” with Rattus norvegicus [20], “Non-Toxic” with Canis familiaris [21], 87% in the series with Canis familiaris [22] and “Non-Toxic” in the series on Rattus norvegicus [23]. Also, the fAUC in the series with Canis familiaris [19] came to 57500 ng·h/mL; in the series with Canis familiaris [24], 238 ng·h/mL.

Broadly, the half-life is how long it takes for the measured level to halve. Broadly, the IC50 is the point on the concentration scale where inhibition reaches its midpoint.

Values taken from ChEMBL document CHEMBL4261487, “Small structural changes of the imidazopyridine diacylglycerol acyltransferase 2 (DGAT2) inhibitors produce an improved safety profile” (Medchemcomm, 2017).
